# Test system: HEK-293T
# Assay: Multiplex assay against HEK293T
# Assay type: toxicity, cell-based
# Conditions: human
# Method in brief: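 Live cells were stained at seeding with Hoechst33342, BioTracker Green Microtubule Cytoskeleton Dye, MitoTracker Red and Annexin V Alexa Fluor 680, then imaged on a CQ1 microscope at 37°C and 5% CO2 after compound addition. CellPathfinder machine-learning gating split cells into Hoechst high-intensity objects or normal cells. Normal cells were split into healthy, pyknosed or fragmented nuclei, and pyknosed cells into mitotic or apoptotic. Tubulin, mitochondrial-mass and membrane-permeability phenotypes are per cents of healthy-nucleus cells.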
# [1] = 12 h, 1 µM, compound concentration 1 uM, replicate 1
# [2] = 12 h, 1 µM, compound concentration 1 uM, replicate 2
# [3] = 12 h, 10 µM, compound concentration 10 uM, replicate 1
# [4] = 12 h, 10 µM, compound concentration 10 uM, replicate 2
# [5] = 24 h, 1 µM, compound concentration 1 uM, replicate 1
# [6] = 24 h, 1 µM, compound concentration 1 uM, replicate 2
# [7] = 24 h, 10 µM, compound concentration 10 uM, replicate 1
# [8] = 24 h, 10 µM, compound concentration 10 uM, replicate 2
# [9] = 48 h, 1 µM, compound concentration 1 uM, replicate 1
# [10] = 48 h, 1 µM, compound concentration 1 uM, replicate 2
# [11] = 48 h, 10 µM, compound concentration 10 uM, replicate 1
# [12] = 48 h, 10 µM, compound concentration 10 uM, replicate 2
smiles,measurement,setting,value
CN(C)c1ccnc2sc3c(=O)n(N4CCCCCC4)cnc3c12,Population Apoptotic (%),[1],45%
same,Population Fragmented Nuclei (%),[1],9%
same,Population Healthy Nuclei (%),[1],76%
same,Population Hoechst High Intensity Objects (%),[1],4%
same,Population Membrane Permeable-Phenotype (%),[1],1%
same,Population Mitochondria Different-Phenotype (%),[1],50%
same,Population Mitotic Cells (%),[1],54%
same,Population Normal (%),[1],95%
same,Population Pyknosed Nuclei (%),[1],13%
same,Population Tubulin-Different-Phenotype (%),[1],43%
same,Total Cell Count,[1],360
same,Population Apoptotic (%),[2],51%
same,Population Fragmented Nuclei (%),[2],5%
same,Population Healthy Nuclei (%),[2],82%
same,Population Hoechst High Intensity Objects (%),[2],8%
same,Population Membrane Permeable-Phenotype (%),[2],0%
same,Population Mitochondria Different-Phenotype (%),[2],67%
same,Population Mitotic Cells (%),[2],48%
same,Population Normal (%),[2],91%
same,Population Pyknosed Nuclei (%),[2],12%
same,Population Tubulin-Different-Phenotype (%),[2],25%
same,Total Cell Count,[2],335
same,Population Apoptotic (%),[3],36%
same,Population Fragmented Nuclei (%),[3],4%
same,Population Healthy Nuclei (%),[3],81%
same,Population Hoechst High Intensity Objects (%),[3],10%
same,Population Membrane Permeable-Phenotype (%),[3],0%
same,Population Mitochondria Different-Phenotype (%),[3],78%
same,Population Mitotic Cells (%),[3],63%
same,Population Normal (%),[3],89%
same,Population Pyknosed Nuclei (%),[3],14%
same,Population Tubulin-Different-Phenotype (%),[3],79%
same,Total Cell Count,[3],387
same,Population Apoptotic (%),[4],59%
same,Population Fragmented Nuclei (%),[4],9%
same,Population Healthy Nuclei (%),[4],72%
same,Population Hoechst High Intensity Objects (%),[4],13%
same,Population Mitochondria Different-Phenotype (%),[4],76%
same,Population Mitotic Cells (%),[4],40%
same,Population Normal (%),[4],86%
same,Population Pyknosed Nuclei (%),[4],17%
same,Population Tubulin-Different-Phenotype (%),[4],59%
same,Total Cell Count,[4],308
same,Population Apoptotic (%),[5],30%
same,Population Fragmented Nuclei (%),[5],10%
same,Population Healthy Nuclei (%),[5],76%
same,Population Hoechst High Intensity Objects (%),[5],4%
same,Population Membrane Permeable-Phenotype (%),[5],1%
same,Population Mitochondria Different-Phenotype (%),[5],27%
same,Population Mitotic Cells (%),[5],70%
same,Population Normal (%),[5],95%
same,Population Pyknosed Nuclei (%),[5],12%
same,Population Tubulin-Different-Phenotype (%),[5],24%
same,Total Cell Count,[5],510
same,Population Apoptotic (%),[6],25%
same,Population Fragmented Nuclei (%),[6],7%
same,Population Healthy Nuclei (%),[6],84%
same,Population Hoechst High Intensity Objects (%),[6],5%
same,Population Membrane Permeable-Phenotype (%),[6],0%
same,Population Mitochondria Different-Phenotype (%),[6],51%
same,Population Mitotic Cells (%),[6],74%
same,Population Normal (%),[6],94%
same,Population Pyknosed Nuclei (%),[6],7%
same,Population Tubulin-Different-Phenotype (%),[6],22%
same,Total Cell Count,[6],470
same,Population Apoptotic (%),[7],42%
same,Population Fragmented Nuclei (%),[7],7%
same,Population Healthy Nuclei (%),[7],76%
same,Population Hoechst High Intensity Objects (%),[7],8%
same,Population Membrane Permeable-Phenotype (%),[7],0%
same,Population Mitochondria Different-Phenotype (%),[7],80%
same,Population Mitotic Cells (%),[7],57%
same,Population Normal (%),[7],91%
same,Population Pyknosed Nuclei (%),[7],16%
same,Population Tubulin-Different-Phenotype (%),[7],71%
same,Total Cell Count,[7],428
same,Population Apoptotic (%),[8],66%
same,Population Fragmented Nuclei (%),[8],10%
same,Population Healthy Nuclei (%),[8],74%
same,Population Hoechst High Intensity Objects (%),[8],13%
same,Population Mitochondria Different-Phenotype (%),[8],75%
same,Population Mitotic Cells (%),[8],33%
same,Population Normal (%),[8],86%
same,Population Pyknosed Nuclei (%),[8],15%
same,Population Tubulin-Different-Phenotype (%),[8],53%
same,Total Cell Count,[8],359
same,Population Apoptotic (%),[9],27%
same,Population Fragmented Nuclei (%),[9],13%
same,Population Healthy Nuclei (%),[9],78%
same,Population Hoechst High Intensity Objects (%),[9],2%
same,Population Membrane Permeable-Phenotype (%),[9],0%
same,Population Mitochondria Different-Phenotype (%),[9],23%
same,Population Mitotic Cells (%),[9],72%
same,Population Normal (%),[9],97%
same,Population Pyknosed Nuclei (%),[9],7%
same,Population Tubulin-Different-Phenotype (%),[9],14%
same,Total Cell Count,[9],721
same,Population Apoptotic (%),[10],20%
same,Population Fragmented Nuclei (%),[10],11%
same,Population Healthy Nuclei (%),[10],82%
same,Population Hoechst High Intensity Objects (%),[10],3%
same,Population Membrane Permeable-Phenotype (%),[10],2%
same,Population Mitochondria Different-Phenotype (%),[10],31%
same,Population Mitotic Cells (%),[10],80%
same,Population Normal (%),[10],96%
same,Population Pyknosed Nuclei (%),[10],6%
same,Population Tubulin-Different-Phenotype (%),[10],15%
same,Total Cell Count,[10],663
same,Population Apoptotic (%),[11],70%
same,Population Fragmented Nuclei (%),[11],15%
same,Population Healthy Nuclei (%),[11],72%
same,Population Hoechst High Intensity Objects (%),[11],8%
same,Population Membrane Permeable-Phenotype (%),[11],0%
same,Population Mitochondria Different-Phenotype (%),[11],66%
same,Population Mitotic Cells (%),[11],29%
same,Population Normal (%),[11],91%
same,Population Pyknosed Nuclei (%),[11],12%
same,Population Tubulin-Different-Phenotype (%),[11],54%
same,Total Cell Count,[11],497
same,Population Apoptotic (%),[12],57%
same,Population Fragmented Nuclei (%),[12],11%
same,Population Healthy Nuclei (%),[12],75%
same,Population Hoechst High Intensity Objects (%),[12],6%
same,Population Mitochondria Different-Phenotype (%),[12],63%
same,Population Mitotic Cells (%),[12],42%
same,Population Normal (%),[12],93%
same,Population Tubulin-Different-Phenotype (%),[12],45%
same,Total Cell Count,[12],450

# From ChEMBL document CHEMBL5058577, “EUbOPEN Chemogenomics Library 2 (Multiplex)” (2022)
